Results collected from several papers.
Lines come from different studies, so protocols differ.
PIK3CG: Phosphatidylinositol 4,5-bisphosphate 3-kinase catalytic subunit gamma isoform (PIK3CG, Homo sapiens, UniProt P48736)
PTGS2: Prostaglandin G/H synthase 2 (PTGS2, Homo sapiens, UniProt P35354)
Inositol-tetrakisphosphate 1-kinase: Inositol-tetrakisphosphate 1-kinase (Homo sapiens, UniProt Q13572)

Compound | target | assay | setting | IC50
COc1cc(N=C2C(=O)Nc3ccccc32)cc(OC)c1 | PIK3CG | enzyme activity, inhibitor, ADP detection |  | 7.86 nM
NS(=O)(=O)c1ccc(-n2nc(C(=O)NN3C(=O)c4ccccc4C3=O)cc2-c2ccccc2)cc1 | PTGS2 | enzyme activity, inhibitor |  | 2640 nM
CN(C)C(=O)c1cc2cnc(Nc3ccc(-c4cccc5c(=O)cc(N6CCOCC6)oc45)cn3)nc2n1C1CCCC1 | PIK3CG | enzyme activity, inhibitor, radiometric |  | > 10000 nM
Nc1ncnc2c1ncn2[C@@H]1O[C@H](CO)C[C@H]1O | Inositol-tetrakisphosphate 1-kinase | enzyme activity, inhibitor, ADP detection |  | 2400 nM
O=C1C(=Nc2ccc(Cl)cc2Br)c2ccccc2N1Cc1ccc([N+](=O)[O-])cc1 | PIK3CG | enzyme activity, inhibitor, ADP detection |  | 2.89 nM
NS(=O)(=O)c1ccc(-n2nc(-c3nnc(CCl)o3)cc2-c2ccccc2)cc1 | PTGS2 | enzyme activity, inhibitor |  | 2640 nM
NC(=O)C1CN(C(=O)CCl)c2ccccc2O1 (stereo not drawn) | Creatine kinase U-type, mitochondrial (CKMT1A, Homo sapiens, UniProt P12532) | enzyme activity, inhibitor, ADP detection | pH 8.5 | 3000 nM
Nc1ncnc2c1ncn2[C@@H]1O[C@H](CO)[C@@H](O)[C@@H]1F | Inositol-tetrakisphosphate 1-kinase | enzyme activity, inhibitor |  | 860 nM
CC(C)c1cccc(C(C)C)c1N=C1C(=O)Nc2ccccc21 | PIK3CG | enzyme activity, inhibitor, ADP detection |  | 12.6 nM
Nc1ncnc2c1ncn2C1CCCO1 (stereo not drawn) | Inositol-tetrakisphosphate 1-kinase | enzyme activity, inhibitor |  | 1000 nM
Cc1ccc(CN2C(=O)C(=Nc3cccc(Cl)c3)c3ccccc32)cc1 | PIK3CG | enzyme activity, inhibitor, ADP detection |  | 1.11 nM
CN(C)C(=O)c1cc2cnc(Nc3cc(C(F)(F)F)c(-c4ccc5c(=O)cc(N6CCOCC6)oc5c4)cn3)nc2n1C1CCCC1 | PIK3CG | enzyme activity, inhibitor, radiometric |  | > 10000 nM
O=C1C(=Nc2ccccc2Br)c2ccccc2N1Cc1ccccc1 | PIK3CG | enzyme activity, inhibitor, ADP detection |  | 7.6 nM
COc1ccc(-c2cc(=O)c3cccc(Nc4ncc5cc(C(=O)N(C)C)n(C6CCCC6)c5n4)c3o2)cc1 | PIK3CG | enzyme activity, inhibitor, radiometric |  | > 10000 nM
c1ccc(COc2[nH]cnc3ncnc2-3)cc1 | Inositol-tetrakisphosphate 1-kinase | enzyme activity, inhibitor |  | 5300 nM
CCc1ccc(N=C2C(=O)Nc3ccccc32)cc1 | PIK3CG | enzyme activity, inhibitor, ADP detection |  | 93.4 nM
NS(=O)(=O)c1ccc(-n2nc(C(=O)NN3C(=O)CCC3=O)cc2-c2ccccc2)cc1 | PTGS2 | enzyme activity, inhibitor |  | 3630 nM
CN(C)C(=O)c1cc2cnc(Nc3ccc(-c4ccc5c(=O)cc(N6CCOCC6)oc5c4)cc3)nc2n1C1CCCC1 | PIK3CG | enzyme activity, inhibitor, radiometric |  | 3390 nM
O=C(CCNC(=O)CNC(=O)CC(c1ccccc1)(c1ccccc1)c1ccccc1)NCC1CCN(Cc2ccc(F)cc2)CC1 | Muscarinic acetylcholine receptor M3 (CHRM3, Homo sapiens, UniProt P20309) | ligand displacement, radioligand | cell membranes | 15100 nM
O=C1Nc2ccccc2C1=Nc1ccccc1I | PIK3CG | enzyme activity, inhibitor, ADP detection |  | 3.88 nM
CN(C)C(=O)c1cc2cnc(Nc3cc(C(F)(F)F)c(-c4cccc5c(=O)cc(N6CCOCC6)oc45)cn3)nc2n1C1CCCC1 | PIK3CG | enzyme activity, inhibitor, radiometric |  | > 10000 nM
COc1nc2ccc(Br)cc2cc1[C@@H](c1ccccc1)[C@@](O)(CCN(C)C)c1cccc2ccccc12 | Retinal dehydrogenase 2 (ALDH1A2, Homo sapiens, UniProt O94788) | enzyme activity, inhibitor, fluorescence | 15 min, pH 7.5 | < 10000 nM
CN(C)C(=O)c1cc2cnc(Nc3cncc(-c4cccc5c(=O)cc(N6CCOCC6)oc45)c3)nc2n1C1CCCC1 | PIK3CG | enzyme activity, inhibitor, radiometric |  | 6110 nM
COc1cc(NC(=O)c2cnn(-c3ccc([N+](=O)[O-])cc3)c2C(F)(F)F)cc(OC)c1OC | PTGS2 | enzyme activity, inhibitor |  | 4820 nM
